pEC50: −log10 of the molar value. Converted amounts (≈) assume the structure as drawn. The source made the active and inactive calls. The calls are words filed in the database; no cut-off is given here.
What was measured:
[1] = Solubility of the compound in 50 mM ammonium acetate buffer at 250 uM at pH 7.4 after 24 hrs by UPLC/UV/TOF-MS analysis; assay type: physicochemical; details: 50 mM ammonium acetate buffer, pH 7.4
Procedure, shortened: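 From 10 mM DMSO stock, 250 μM in 50 mM ammonium acetate pH 7.4 (2.5% DMSO final). Shaken 24 h at room temperature, filtered, diluted 1:2. UPLC/UV (254 nm) quantified against a 250 μM standard in acetonitrile/buffer.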

[2] = Permeability of compound at 10 uM after 4 hrs by PAMPA; assay type: ADME
Procedure, shortened: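 PAMPA with porcine brain lipid (2% w/v in dodecane). Compound 10 μM in HBSS/Hepes pH 7.4 in the donor well, 4 h at 37 °C and 80% humidity, warfarin membrane-integrity control. Donor and acceptor concentrations by UPLC-MS-TOF; effective permeability Pe calculated.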

CYP3A4 = CYP3A4 (Homo sapiens, UniProt P08684); assay: Metabolic stability assessed as recombinant human CYP3A4-mediated drug degradation by measuring compound remaining incubated for 1 hr by MS analysis; assay type: ADME; details: read-out: Stability
Procedure, shortened: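 Recombinant hCYP3A4 at 20 pmol/mL, compound at 1 μM final with 0.25% organic solvent. 1 h at 37 °C with or without NADPH regenerating system, acetonitrile stop. Reported as % remaining by MS, NADPH sample versus the no-NADPH control.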

[3] = system: Cystic fibrosis transmembrane conductance regulator (Homo sapiens), P13569 [F508del]; assay: (§1) Corrector activity at human CFTR F508 deletion mutant expressed in FRT cells incubated for 25 mins with forskolin by YFP-based fluorescence analysis relative to control; assay type: cell-based
Procedure, shortened: (§2)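 FRT cells co-expressing ΔF508-CFTR and YFP-H148Q/I152L, grown 18–24 h at 37 °C, then 18–24 h at 37 °C with test compound. Then 25 min in PBS with forskolin (20 μM) plus genistein (50 μM). Iodide injected (final 100 mM) with a 14-s read. Exponential fit of the final 11 s gave dF/dt. EC50/Emax from dose–response, normalized to DMSO (0%) and positive control (100%). Mean of 2–3 experiments.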

[4] = system: Cystic fibrosis transmembrane conductance regulator (Homo sapiens), P13569 [F508del]; assay: (§3) Corrector activity at human CFTR F508 deletion mutant expressed in human A549 cells incubated for 25 mins by YFP-based fluorescence analysis; assay type: cell-based
Procedure, shortened: (§4)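 A549 cells stably co-expressing ΔF508-CFTR and YFP-H148Q/I152L, cultured in DMEM/F-12. Corrector treatment 18–24 h at 37 °C, then 25 min forskolin (20 μM) plus genistein (50 μM). Iodide injected (final 100 mM). Initial slope dF/dt taken from an exponential fit of the final 11 s. EC50/Emax from dose–response. Mean of 2–3 independent experiments.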

[5] = biological target: T1, Cystic fibrosis transmembrane conductance regulator (Homo sapiens, UniProt P13569, F508DEL); assay: as §1; assay type: cell-based; procedure, shortened: as §2
[6] = biological target: T1, Cystic fibrosis transmembrane conductance regulator; assay: as §3; assay type: cell-based; procedure, shortened: as §4

CYP3A4, sequence (P08684 whole entry): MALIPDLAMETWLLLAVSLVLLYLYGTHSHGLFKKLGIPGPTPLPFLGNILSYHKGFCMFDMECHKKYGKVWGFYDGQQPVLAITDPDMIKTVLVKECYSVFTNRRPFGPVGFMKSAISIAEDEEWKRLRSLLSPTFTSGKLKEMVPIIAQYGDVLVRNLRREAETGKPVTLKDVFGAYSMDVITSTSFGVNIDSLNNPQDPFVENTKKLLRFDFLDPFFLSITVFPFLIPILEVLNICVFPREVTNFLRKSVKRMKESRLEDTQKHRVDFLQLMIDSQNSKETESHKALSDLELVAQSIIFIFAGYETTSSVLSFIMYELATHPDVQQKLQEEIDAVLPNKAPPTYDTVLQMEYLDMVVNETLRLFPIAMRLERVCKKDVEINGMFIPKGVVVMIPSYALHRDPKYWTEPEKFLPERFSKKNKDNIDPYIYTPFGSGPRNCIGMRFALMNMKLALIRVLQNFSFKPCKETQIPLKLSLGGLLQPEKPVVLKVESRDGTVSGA
T1 sequence (P13569 as listed by the source): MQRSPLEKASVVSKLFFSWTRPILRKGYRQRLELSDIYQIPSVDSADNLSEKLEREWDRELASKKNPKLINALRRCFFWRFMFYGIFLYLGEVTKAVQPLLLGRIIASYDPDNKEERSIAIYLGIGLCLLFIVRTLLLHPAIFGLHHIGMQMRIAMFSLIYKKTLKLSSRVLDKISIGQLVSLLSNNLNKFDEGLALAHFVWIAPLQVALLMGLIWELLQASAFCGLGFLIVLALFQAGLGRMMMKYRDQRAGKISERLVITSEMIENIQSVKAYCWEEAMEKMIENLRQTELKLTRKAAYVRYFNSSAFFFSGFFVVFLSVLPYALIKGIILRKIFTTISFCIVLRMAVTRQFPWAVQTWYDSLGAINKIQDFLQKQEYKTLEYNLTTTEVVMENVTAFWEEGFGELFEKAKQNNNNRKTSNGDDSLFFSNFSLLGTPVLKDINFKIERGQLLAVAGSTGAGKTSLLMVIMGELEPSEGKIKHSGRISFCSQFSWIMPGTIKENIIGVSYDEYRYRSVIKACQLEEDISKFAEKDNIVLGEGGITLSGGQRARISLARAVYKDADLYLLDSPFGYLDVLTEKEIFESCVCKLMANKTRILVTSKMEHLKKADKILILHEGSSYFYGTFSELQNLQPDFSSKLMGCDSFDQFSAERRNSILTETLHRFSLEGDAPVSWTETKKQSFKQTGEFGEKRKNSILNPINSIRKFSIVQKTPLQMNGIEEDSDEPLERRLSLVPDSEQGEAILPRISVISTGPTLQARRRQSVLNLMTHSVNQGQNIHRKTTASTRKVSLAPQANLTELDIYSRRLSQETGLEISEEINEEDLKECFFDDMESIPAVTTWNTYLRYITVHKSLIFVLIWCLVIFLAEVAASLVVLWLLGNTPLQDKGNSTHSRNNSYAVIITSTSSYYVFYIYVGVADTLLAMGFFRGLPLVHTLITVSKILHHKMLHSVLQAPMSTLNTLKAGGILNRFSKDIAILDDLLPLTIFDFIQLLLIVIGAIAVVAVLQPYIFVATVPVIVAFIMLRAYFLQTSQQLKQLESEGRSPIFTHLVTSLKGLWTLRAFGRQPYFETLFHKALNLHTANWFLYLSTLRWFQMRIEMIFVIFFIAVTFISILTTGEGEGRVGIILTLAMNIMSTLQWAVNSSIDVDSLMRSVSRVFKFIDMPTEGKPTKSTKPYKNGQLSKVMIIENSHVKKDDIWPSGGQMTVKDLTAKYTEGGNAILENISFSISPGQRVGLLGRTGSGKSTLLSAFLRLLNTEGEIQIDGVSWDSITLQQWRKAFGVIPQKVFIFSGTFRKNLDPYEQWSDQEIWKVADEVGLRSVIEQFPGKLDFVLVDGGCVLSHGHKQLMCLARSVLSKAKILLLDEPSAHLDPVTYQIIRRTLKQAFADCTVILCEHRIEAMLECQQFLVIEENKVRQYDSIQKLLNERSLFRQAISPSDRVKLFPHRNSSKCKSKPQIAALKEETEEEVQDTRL
Cystic fibrosis transmembrane conductance regulator (Homo sapiens), P13569 [F508del], sequence (P13569 as listed by the source): as above

Row | Structure (SMILES) | solubility at 24 h, 250 µM [1] | permeability [2] | remaining at 1 h (CYP3A4) | Emax [3] | Emax [4] | pEC50 [5] | pEC50 [6]
1 | CN(C)CCN1CCN(c2nc(-c3ccccn3)nc3c2CN(Cc2ccc(F)cc2)CC3)CC1 | 231 µM (≈ 110 µg/mL) | permeable | 82% | inactive | inactive |  | 
2 | CN(C)CCN1CCN(c2nc(-c3ccncc3)nc3c2CN(Cc2ccccc2)CC3)CC1 | 250 µM (≈ 114 µg/mL) | permeable | 21% | inactive | inactive |  | 
3 | NC(=O)C1CCN(c2nc(-c3cccnc3)nc3c2CN(Cc2ccccc2)CC3)CC1 | 224 µM (≈ 96 µg/mL) | permeable | 22% | inactive | inactive |  | 
4 | Fc1ccc(CN2CCc3nc(-c4ccccn4)nc(NCCN4CCCC4)c3C2)cc1 | 196 µM (≈ 84.8 µg/mL) | permeable | 71% | 40% | 40.6% | 6.70 | 6.30
5 | NC(=O)CN1CCN(c2nc(-c3cccnc3)nc3c2CN(Cc2ccccc2)CC3)CC1 | 156 µM (≈ 69.2 µg/mL) | permeable | 17% | inactive | inactive |  | 
6 | CN1CCN(CCCNc2nc(-c3ccncc3)nc3c2CN(Cc2ccccc2)CC3)CC1 | 250 µM (≈ 114 µg/mL) | permeable | 13% | inactive | inactive |  | 
7 | CN(C)CCN1CCN(c2nc(-c3ccccn3)nc3c2CN(S(=O)(=O)c2ccccc2)CC3)CC1 | 195 µM (≈ 99 µg/mL) | permeable | 84% | inactive | inactive |  | 
8 | CN(C)CCN1CCN(c2nc(-c3ccccn3)nc3c2CN(CC2CCCCC2)CC3)CC1 | 191 µM (≈ 88.6 µg/mL) | permeable | 65% | 41% | inactive | 6.05 | 
9 | COc1ccc(CN2CCc3nc(-c4ccccn4)nc(N4CCN(CC(N)=O)CC4)c3C2)cc1 | 217 µM (≈ 103 µg/mL) | permeable | 79% | 35.9% | 36.8% | 5.64 | 4.96
10 | COc1ccc(CN2CCc3nc(-c4ccccn4)nc(N4CCC(C(N)=O)CC4)c3C2)cc1 | 224 µM (≈ 103 µg/mL) | permeable | 78% | 86.6% | inactive | 5.46 | 
11 | CN(C)CCN1CCN(c2nc(-c3cccnc3)nc3c2CN(Cc2ccccc2)CC3)CC1 | 247 µM (≈ 113 µg/mL) | permeable | 41% | inactive | inactive |  | 
12 | CN1CCN(CCCNc2nc(-c3cccnc3)nc3c2CN(Cc2ccccc2)CC3)CC1 | 234 µM (≈ 107 µg/mL) | permeable | 15% | inactive | inactive |  | 
13 | CN(C)CCN1CCN(c2nc(-c3ccccn3)nc3c2CN(Cc2ccccc2)CC3)CC1 | 218 µM (≈ 99.8 µg/mL) | permeable | 100% | 41.3% | 57% | 5.82 | 4.93
14 | CCN(C(C)=O)C1CCN(c2nc(-c3ccccn3)nc3c2CN(Cc2ccc(OC)cc2)CC3)C1 (stereo not given) | 218 µM (≈ 106 µg/mL) | permeable | 61% | 36.9% | inactive | 6.52 | 
15 | COc1ccc(CN2CCc3nc(-c4ccccn4)nc(N4CCN(CCO)CC4)c3C2)cc1 | 124 µM (≈ 57.1 µg/mL) | permeable | 97% | 107% | inactive | 6.40 | 
16 | COc1ccc(CN2CCc3nc(-c4ccccn4)nc(NCCCn4ccnc4)c3C2)cc1 | 217 µM (≈ 98.9 µg/mL) | permeable | 28% | 40.6% | inactive | 6.70 | 
17 | CN(C)CCN1CCN(c2nc(-c3ccccn3)nc3c2CN(C(=O)c2ccccc2)CC3)CC1 | 244 µM (≈ 115 µg/mL) | permeable | 100% | inactive | inactive |  | 
18 | CC(=O)NCCNc1nc(-c2ccccn2)nc2c1CN(Cc1ccc(F)cc1)CC2 | 226 µM (≈ 95 µg/mL) | permeable | 80% | 73.8% | 44.3% | 6.70 | 6.40
19 | COc1ccc(CN2CCc3nc(-c4ccccn4)nc(N4CCN(CCN(C)C)CC4)c3C2)cc1 | 229 µM (≈ 112 µg/mL) | permeable | 70% | inactive | inactive |  | 
20 | CC(C)c1ccc(CN2CCc3nc(-c4ccccn4)nc(N4CCN(CCN(C)C)CC4)c3C2)cc1 | 186 µM (≈ 92.9 µg/mL) | permeable | 58% | 57.2% | inactive | 6.52 | 
21 | CCN(C(C)=O)C1CCN(c2nc(-c3ccccn3)nc3c2CN(Cc2ccc(Cl)cc2)CC3)C1 (stereo not given) | 223 µM (≈ 110 µg/mL) | permeable | 3% | inactive | inactive |  | 
22 | CN(C)CCN1CCN(c2nc(-c3ccccn3)nc3c2CN(Cc2ccsc2)CC3)CC1 | 235 µM (≈ 109 µg/mL) | permeable | 66% | 79.8% | inactive | 6.70 | 
